# Experimental data taken from ChEMBL document CHEMBL3992522, “Antileishmanial Activity of Pyrazolopyridine Derivatives and Their Potential as an Adjunct Therapy with Miltefosine” (J Med Chem, 2017).
# Calls of active or inactive are those of the source. No cut-off for these calls is given here.
# Tests used:
# Leishmania donovani [1] = assay: Induction of apoptosis in Leishmania donovani MHOM/IN/80/DD8 promastigote forms assessed as late apoptotic cells at IC50 after 48 hrs by Annexin V-FITC/propidium iodide staining based flow cytometry (reference value: 0.86%); type: functional
# [2] = Metabolic stability in mouse liver S9 fractions assessed as rate constant for metabolism at 1 mM after 60 mins in presence of NADPH by HPLC method; type: ADME, tissue-based
# Leishmania donovani [3] = assay: Antileishmanial activity against Leishmania donovani amastigote forms infected in Balb/c mouse assessed as inhibition of parasitic burden in liver at 25 mg/kg, ip administered for 5 consecutive days measured on day 7 post last treatment by Giemsa staining based assay relative to control; conditions: 168 h
# Leishmania donovani [4] = assay: Antileishmanial activity against Leishmania donovani MHOM/IN/80/DD8 promastigote forms harboring luciferase gene at 6.25 to 12.5 uM up to 4 days by Steady-Glo reagent based luminescence assay; type: functional
# How it was run: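 Log-phase luciferase promastigotes at 1.0×10^6 at 24 °C, pH 7.4, given two-fold dilutions from 200 to 6.25 µM. RLU in lysed cultures measured daily for up to 4 days to plot growth curves. Three independent experiments.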
# Mus musculus [5] = assay: (§1) Restoration of T cell proliferation in Balb/c mouse splenocytes infected with Leishmania donovani amastigote forms at 25 mg/kg, ip co-treated with 5 mg/kg, po miltefosine administered for 5 consecutive days measured on day 4 post last treatment followed by soluble Leishmania donovani promastigote antigen-stimulation for 72 hrs by MTT assay relative to control; type: functional
# How it was run: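 Splenocytes from treated infected BALB/c mice (day 4 or 7 post-treatment) isolated by Ficoll gradient, plated at 10^5/well in triplicate in phenol red-free RPMI 1640, stimulated with 5 μg/mL SLA for 72 h at 37 °C, 5% CO2. Proliferation read by MTT (0.5 mg/mL), formazan dissolved in DMSO, OD 540 nm.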
# [6] = Cytotoxicity against mouse J774 cells assessed as cell viability […] after 72 hrs by MTT assay relative to control; type: cell-based; conditions: read-out: Activity
# How it was run: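 Vero and J774 cells seeded at 1×10^5 per well for 24 h, then exposed 72 h to seven two-fold dilutions from 500 to 7.81 μM. MTT solution (5 mg/mL stock) added for 2 h at 37 °C, formazan dissolved in DMSO and read at 540 nm. CC50 derived by the Huber and Koella method.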
# Leishmania donovani [7] = assay: Antileishmanial activity against Leishmania donovani amastigote forms infected in Balb/c mouse assessed as inhibition of parasitic burden in liver at 200 mg/kg, ip administered for 5 consecutive days measured on day 7 post last treatment by Giemsa staining based assay relative to control; type: functional; conditions: Leishmania donovani, ip, 168 h
# Mus musculus [8] = assay: Increase in iNOS mRNA expression level in Balb/c mouse splenocytes infected with Leishmania donovani amastigote forms at 25 mg/kg, ip for 5 consecutive days measured on day 7 post last treatment by RT-PCR assay relative to control; type: functional
# How it was run: (§2)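 Infected BALB/c mice dosed for 5 consecutive days (test compound i.p. in 8% DMSO, miltefosine oral), n = 5 per group; splenocytes taken day 4 and day 7 post-treatment. Total RNA extracted and iNOS mRNA quantified by real-time PCR, normalized to mouse β-actin, expressed as fold change over uninfected controls.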
# Leishmania donovani [9] = assay: Induction of apoptosis in Leishmania donovani MHOM/IN/80/DD8 promastigote forms assessed as DNA fragmentation at IC50 after 48 hrs by propidium iodide staining based TUNEL assay; type: functional
# How it was run: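 DNA fragmentation detected by TUNEL under fluorescence and phase-contrast microscopy, with counts of TUNEL-positive cells; three independent experiments.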
# Mus musculus [10] = assay: as §1, with “Increase in iNOS-mediated NO generation” for “Restoration of T cell proliferation”, “cotreated” for “co-treated”, “miltefosine” for “miltefosine administered”, “Griess” for “MTT”; type: functional
# How it was run: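 Splenocytes from treated infected BALB/c mice (5-day regimen, i.p. test compound, oral miltefosine; n = 5) isolated day 4 and day 7 post-treatment. Cultured in phenol red-free RPMI 1640 with 5 μg/mL SLA for 72 h at 37 °C, 5% CO2. Supernatant nitrite measured by Griess assay at 540 nm against a sodium nitrite standard curve.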
# Leishmania donovani [11] = assay: Antileishmanial activity against Leishmania donovani MHOM/IN/80/DD8 amastigote forms harboring luciferase gene infected in mouse J774 cells after 72 hrs by Steady-Glo reagent based two fold dilution assay; type: functional; conditions: MHOM/IN/80/DD8, 72 h
# How it was run: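 Promastigotes or J774-resident amastigotes treated 72 h with six two-fold dilutions from 200 µM down to 6.25 µM. Luciferase RLU fitted by four-parameter Hill non-linear regression to derive the […] inhibitory concentration (MIC).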
# Leishmania donovani [12] = assay: Antileishmanial activity against Leishmania donovani MHOM/IN/80/DD8 amastigote forms harboring luciferase gene infected in mouse J774 cells at 6.25 to 12.5 uM up to 4 days by Steady-Glo reagent based luminescence assay; type: functional, cell-based
# How it was run: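 Infected J774 macrophages held at 37 °C with two-fold dilutions from 200 to 6.25 µM. Intracellular amastigote growth followed by luciferase activity in lysed macrophages, expressed as RLU, over time. Three independent experiments.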
# Leishmania donovani [13] = assay: Antileishmanial activity against Leishmania donovani amastigote forms infected in Balb/c mouse assessed as inhibition of parasitic burden in spleen at 25 mg/kg, ip co-treated with 5 mg/kg, po miltefosine administered for 5 consecutive days measured on day 4 and 7 post last treatment by Giemsa staining based assay relative to control; type: functional
# How it was run: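 Combination study with seven groups of 5 infected BALB/c mice, including vehicle (8% DMSO i.p.), infected untreated and miltefosine-alone groups. Treatment daily for 5 days, test compound i.p. and miltefosine orally. Mice killed on days 4 and 7 post-treatment; liver and spleen parasite load counted on Giemsa-stained stamp smears and expressed as LDU relative to infected untreated mice. Mean ± SD, n = 5, three independent experiments.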
# Leishmania donovani [14] = assay: Antileishmanial activity against Leishmania donovani MHOM/IN/80/DD8 amastigote forms harboring luciferase gene infected in mouse J774 cells at 50 uM after 72 hrs by Steady-Glo reagent based luminescence assay relative to control; type: functional; conditions: MHOM/IN/80/DD8, J774, 72 h, read-out: GI
# How it was run: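 Stationary-phase luciferase-expressing Dd8 promastigotes infected into J774 macrophages (4×10^4/mL seeded, 24 h, 37 °C, 5% CO2) at 1:8 macrophage:parasite for 24 h. Non-internalised parasites washed off. Compounds added at 50 and 25 µM in RPMI/10% FBS for 72 h. Lysis with Steady-Glo luciferin reagent plus PBS, luminescence read. Inhibition relative to untreated infected controls.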
# Mus musculus [15] = assay: Decrease in TGFbeta level in Balb/c mouse splenocytes infected with Leishmania donovani amastigote forms at 25 mg/kg, ip co-treated with 5 mg/kg, po miltefosine administered for 5 consecutive days measured on day 4 post last treatment by sandwich ELISA relative to control; type: functional
# How it was run: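 Splenocytes (2×10^6) from treated infected BALB/c mice taken on day 4 or 7 post-treatment. Cultured in phenol-red-free RPMI 1640 with 5 μg/mL soluble L. donovani antigen for 72 h at 37 °C, 5% CO2. Supernatant cytokines measured by sandwich ELISA against a standard curve. Mean ± SD, n = 5 mice per group, three independent experiments.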
# Mus musculus [16] = assay: Increase in iNOS mRNA expression level in Balb/c mouse splenocytes infected with Leishmania donovani amastigote forms at 25 mg/kg, ip for 5 consecutive days measured on day 4 post last treatment by RT-PCR assay relative to control; type: functional; how it was run: as §2
# Leishmania donovani [17] = assay: Induction of apoptosis in Leishmania donovani MHOM/IN/80/DD8 promastigote forms assessed as cell rounding at IC50 after 48 hrs by propidium iodide staining based fluorescent microscopic method; type: functional
smiles,measurement,setting,value
COc1ccc(C2C3=C(CCC3=O)Nc3c2c(-c2c[nH]c4ccccc24)nn3-c2ccc(Cl)c(Cl)c2)cc1OC (configuration not stated),Activity,Leishmania donovani [1],21%
same,"k el at 1 h, 1000 µM",[2],0.000217 s⁻¹
same,inhibition in vivo at 25 mg/kg,Leishmania donovani [3],> 48%
same,Activity,Leishmania donovani [4],Active
same,fold change (FC),Mus musculus [5],9.9
same,viability at 72 h,[6],> 95%
same,inhibition in vivo at 200 mg/kg,Leishmania donovani [7],93%
same,fold change (FC),Mus musculus [8],3.3
same,Activity,Leishmania donovani [9],Active
same,fold change (FC),Mus musculus [10],5.6
same,MIC,Leishmania donovani [11],50 µM
same,Activity,Leishmania donovani [12],Active
same,inhibition (INH),Leishmania donovani [13],>97%
same,inhibition of growth at 50 µM,Leishmania donovani [14],97.3%
same,inhibition (INH),Mus musculus [15],88%
same,fold change (FC),Mus musculus [16],4.9
same,Activity,Leishmania donovani [17],Active
